Results taken from ChEMBL document CHEMBL5104102, “Discovery of FtsZ inhibitors by virtual screening as antibacterial agents and study of the inhibition mechanism” (RSC Med Chem, 2022).
Converted amounts (≈) assume the structure as drawn. The source made the active and inactive calls. The calls are words filed in the database; no cut-off is given here.

What was measured:
Escherichia coli [1] = test: Antibacterial activity against Escherichia coli 25922 assessed as inhibition of bacterial growth incubated for 18 hrs by CLSI protocol based two fold serial dilution method; format: functional
In short: (§1)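 B. subtilis 168 or E. coli ATCC 25922 was grown in MHB and tested by CLSI-based broth microdilution. An overnight culture (37 °C, 250 rpm) was diluted tenfold, grown 2 h, and set to 5 × 10^6 CFU mL−1 by A600. Cells were added to two-fold serial compound dilutions (1% DMSO) and incubated 18 h at 37 °C. Read-out was A600, in duplicate. MIC was the lowest concentration giving A600 < 0.1.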

Staphylococcus aureus [2] = test: Antibacterial activity against Staphylococcus aureus 29213 assessed as inhibition of bacterial growth incubated for 18 hrs by CLSI protocol based two fold serial dilution method; format: functional
In short: as §1, with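 “S. aureus” for “B. subtilis 168 or E. coli”, “29213” for “25922”, “CAMHB” for “MHB”, “mL−1.” for “mL−1 by A600.”, “with” for “giving”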

Bacillus subtilis [3] = test: Antibacterial activity against Bacillus subtilis 168 assessed as inhibition of bacterial growth incubated for 18 hrs by CLSI protocol based two-fold serial dilution assay; format: functional; in short: as §1
Staphylococcus aureus [4] = test: Synergistic antibacterial activity against methicillin-resistant Staphylococcus aureus BAA 41 assessed as FICI incubated for 18 hrs in presence of S2163 by checkerboard assay; format: functional
In short: (§2)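 Checkerboard against MRSA BAA 41. Compound two-fold serially diluted across the plate and methicillin down it. Inoculum 5 × 10^5 CFU mL−1, with untreated-cell columns. Incubated at 37 °C for 16–24 h and growth read as A600. FICI computed from the combined MICs, and <0.5 taken as synergy.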

Staphylococcus aureus [5] = test: microbe, parasite or virus in culture; details: BAA 41, 18 h
Staphylococcus aureus [6] = test: Antibacterial activity against methicillin-resistant Staphylococcus aureus BAA 41 assessed as inhibition of bacterial growth incubated for 18 hrs by CLSI protocol based two fold serial dilution method; format: functional
In short: (§3)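 CAMHB culture grown overnight at 37 °C with shaking at 250 rpm, diluted 10-fold, and grown 2 h. Inoculum set to 5 × 10^6 CFU mL−1 by A600. Compounds in DMSO were serially diluted two-fold, with 1% DMSO per well. Read at A600 after 18 h at 37 °C. MIC is the lowest concentration giving A600 < 0.1. Run in duplicate.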

Staphylococcus aureus [7] = test: Antibacterial activity against methicillin-resistant Staphylococcus aureus ATCC 33591 assessed as inhibition of bacterial growth incubated for 18 hrs by CLSI protocol based two fold serial dilution method; format: functional; in short: as §3
Staphylococcus aureus [8] = test: Synergistic antibacterial activity against methicillin-resistant Staphylococcus aureus BAA 41 assessed as inhibition of bacterial growth incubated for 18 hrs in presence of PC190723 by checkerboard assay; format: functional
Staphylococcus aureus [9] = test: microbe, parasite or virus in culture; details: BAA 41, 18 h; remark: listed apart in the source
Staphylococcus aureus [10] = test: Synergistic antibacterial activity against methicillin-resistant Staphylococcus aureus BAA 41 assessed as FICI incubated for 18 hrs in presence of PC190723 by checkerboard assay; format: functional; in short: as §2
Staphylococcus aureus [11] = test: Antibacterial activity against methicillin-resistant Staphylococcus aureus ATCC 43300 assessed as inhibition of bacterial growth incubated for 18 hrs by CLSI protocol based two fold serial dilution method; format: functional; in short: as §3
Staphylococcus aureus [12] = test: Antibacterial activity against methicillin-resistant Staphylococcus aureus BAA 1720 assessed as inhibition of bacterial growth incubated for 18 hrs by CLSI protocol based two fold serial dilution method; format: functional; in short: as §3
Staphylococcus aureus [13] = test: Synergistic antibacterial activity against methicillin-resistant Staphylococcus aureus BAA 41 assessed as FICI incubated for 18 hrs in presence of S2727 by checkerboard assay; format: functional; in short: as §2
Staphylococcus aureus [14] = test: Antibacterial activity against methicillin-resistant Staphylococcus aureus ATCC 33592 assessed as inhibition of bacterial growth incubated for 18 hrs by CLSI protocol based two fold serial dilution method; format: functional; in short: as §3
Staphylococcus aureus [15] = test: Antibacterial activity against methicillin-resistant Staphylococcus aureus BAA 44 assessed as inhibition of bacterial growth incubated for 18 hrs by CLSI protocol based two fold serial dilution method; format: functional; in short: as §3
Staphylococcus aureus [16] = test: Synergistic antibacterial activity against methicillin-resistant Staphylococcus aureus BAA 41 assessed as inhibition of bacterial growth incubated for 18 hrs in presence of methicillin by checkerboard assay; format: functional
In short: (§4)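 Checkerboard: test compound serially diluted two-fold across the plate and methicillin serially diluted down it. Bacteria added at 5 × 10^5 CFU mL−1. Incubated at 37 °C for 16–24 h, then growth read at A600. Untreated-cell columns included. FICI calculated from the combination MICs.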

Escherichia coli [17] = test: Synergistic antibacterial activity against Escherichia coli 25922 assessed as inhibition of bacterial growth incubated for 18 hrs in presence of PMBN by checkerboard assay; format: functional
In short: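 E. coli ATCC 25922 was tested in MHB by the broth microdilution format with two-fold serial compound dilutions. Polymyxin B nonapeptide was added to each well at 20 μg mL−1 final before adding bacteria at 5 × 10^5 CFU mL−1. Growth was read by A600.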

Staphylococcus aureus [18] = test: Synergistic antibacterial activity against methicillin-resistant Staphylococcus aureus BAA 41 assessed as FICI incubated for 18 hrs in presence of methicillin by checkerboard assay; format: functional; in short: as §4
Staphylococcus aureus [19] = test: Bactericidal activity against methicillin-resistant Staphylococcus aureus BAA 41 assessed as inhibition of bacterial growth at 2 ug/ml incubated for 24 hrs by time-kill assay; format: functional, organism-based; details: dose 2.0 µg/ml
In short: (§5)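 Time-kill: 3 mL culture at 5 × 10^5 CFU mL−1 exposed to compound at several concentrations or to 1% DMSO control at 37 °C with shaking at 250 rpm, over 24 h. 100 μL samples taken at intervals, diluted as needed, and spread on agar. Colonies counted after 24 h at 37 °C.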

[20] = target: T1, Cell division protein FtsZ (Staphylococcus aureus) (UniProt P0A031); test: Inhibition of Staphylococcus aureus FtsZ polymerization assessed as increase in GTPase activity at 1 ug/ml incubated for 40 mins in presence of GTP by malachite green phosphate assay; details: dose 1.0 µg/ml
T1 sequence (whole entry): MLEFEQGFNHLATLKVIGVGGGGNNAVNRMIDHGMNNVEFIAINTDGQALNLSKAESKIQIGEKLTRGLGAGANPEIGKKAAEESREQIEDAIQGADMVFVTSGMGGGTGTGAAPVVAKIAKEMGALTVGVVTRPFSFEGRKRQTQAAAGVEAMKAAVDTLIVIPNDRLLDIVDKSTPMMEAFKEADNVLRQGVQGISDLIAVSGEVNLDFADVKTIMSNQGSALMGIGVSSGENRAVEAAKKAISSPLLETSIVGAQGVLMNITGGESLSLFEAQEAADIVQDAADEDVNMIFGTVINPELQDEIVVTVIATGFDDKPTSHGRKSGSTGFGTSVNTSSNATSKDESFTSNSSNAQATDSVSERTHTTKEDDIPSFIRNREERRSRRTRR
In short: (§6)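 Purified S. aureus FtsZ (3 μM) was preincubated with serially diluted compound in 50 mM MOPS pH 6.5 for 30 min at room temperature; 1% DMSO served as control. MgCl2 (5 mM) and KCl (200 mM) were added, and the reaction was started with 250 μM GTP for 10 min at 37 °C. Malachite green reagent was then developed 30 min at 37 °C, and released phosphate was read at A600.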

Bacillus subtilis [21] = test: Antibacterial activity against Bacillus subtilis 168 assessed as cell length at 0.5 ug/ml incubated for 4 hrs by phase-contrast microscopy; format: functional; details: dose 0.5 µg/ml
In short: (§7)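 B. subtilis 168 overnight culture was diluted tenfold into fresh medium and grown 2 h. It was then adjusted to A600 = 0.01, given compound, and incubated 4 h at 37 °C; 1% (v/v) DMSO was the control. Cells were harvested, resuspended in LB, mounted on 1.2% agarose pads and imaged by phase contrast. Lengths of 100 cells per condition were measured to give length distributions and averages.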

Staphylococcus aureus [22] = test: Bactericidal activity against methicillin-resistant Staphylococcus aureus BAA 41 assessed as inhibition of bacterial growth incubated for 24 hrs by time-kill assay; format: functional; in short: as §5
[23] = target: T1, Cell division protein FtsZ (Staphylococcus aureus); test: Inhibition of Staphylococcus aureus FtsZ polymerization assessed as increase in GTPase activity at 5 to 20 ug/ml incubated for 40 mins in presence of GTP by malachite green phosphate assay; details: dose 5-20 µg/ml, DDE = dose-dependent effect; in short: as §6
Staphylococcus aureus [24] = test: Bactericidal activity against methicillin-resistant Staphylococcus aureus BAA 41 assessed as inhibition of bacterial growth at 4 ug/ml incubated for 24 hrs by time-kill assay; format: functional; details: dose 4 µg/ml; in short: as §5
Staphylococcus aureus [25] = test: Bactericidal activity against methicillin-resistant Staphylococcus aureus BAA 41 assessed as inhibition of bacterial growth at 8 ug/ml incubated for 24 hrs by time-kill assay; format: functional; details: dose 8 µg/ml; in short: as §5
[26] = target: T2, Cell division protein FtsZ (Bacillus subtilis (strain 168)) (UniProt P17865); test: Inhibition of GFP-tagged FtsZ in Bacillus subtilis 168 assessed as inhibition of z-ring formation at 0.125 ug/ml incubated for 4 hrs by FM 5-96 dye based super-resolution microscopy; details: dose 0.125 µg/ml
T2 sequence (whole entry): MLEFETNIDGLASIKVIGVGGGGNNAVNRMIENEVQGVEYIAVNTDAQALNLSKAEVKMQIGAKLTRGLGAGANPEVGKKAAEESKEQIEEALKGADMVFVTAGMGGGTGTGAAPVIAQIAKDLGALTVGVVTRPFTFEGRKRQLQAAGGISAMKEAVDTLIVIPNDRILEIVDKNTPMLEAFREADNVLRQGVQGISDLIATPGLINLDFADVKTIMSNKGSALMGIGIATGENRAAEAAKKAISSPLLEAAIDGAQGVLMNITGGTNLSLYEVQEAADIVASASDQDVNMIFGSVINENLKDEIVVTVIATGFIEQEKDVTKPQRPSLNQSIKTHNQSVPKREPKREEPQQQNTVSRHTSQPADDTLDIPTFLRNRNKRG
In short: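 B. subtilis 168 carried an IPTG-inducible FtsZ-GFP plasmid and was grown overnight at 37 °C in LB with 30 μg mL−1 chloramphenicol. It was back-diluted to A600 = 0.01, induced with 40 μM IPTG, and treated with compound for 4 h at 37 °C with shaking. Cells were pelleted, resuspended in PBS and mounted on agarose pads. Membranes were stained with FM 5-96, and FtsZ-GFP localization was imaged by super-resolution microscopy (N-SIM).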

[27] = Ratio of MBC for bactericidal activity against methicillin-resistant Staphylococcus aureus BAA 41 to MIC for antibacterial activity against methicillin-resistant Staphylococcus aureus BAA 41; format: functional
In short: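 MBC: culture at 5 × 10^5 CFU mL−1 incubated overnight at 37 °C with shaking and compound or 1% DMSO, then diluted ≥10-fold and plated on TSA for 24 h at 37 °C. MBC is the lowest concentration giving ≥99.9% reduction of the initial count. MBC is divided by the broth-dilution MIC (A600 < 0.1 after 18 h).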

Staphylococcus aureus [28] = test: Bactericidal activity against methicillin-resistant Staphylococcus aureus BAA 41 assessed as inhibition of bacterial growth at 1 ug/ml incubated for 24 hrs by time-kill assay; format: functional, organism-based; details: dose 1.0 µg/ml; in short: as §5
Bacillus subtilis [29] = test: Antibacterial activity against Bacillus subtilis 168 assessed as cell elongation at 0.5 ug/ml incubated for 4 hrs by phase-contrast microscopy; format: functional; details: dose 0.5 µg/ml; in short: as §7

SMILES	MIC (Escherichia coli [1]) [µg/mL]	MIC (Staphylococcus aureus [2]) [µg/mL]	MIC (Bacillus subtilis [3]) [µg/mL]	MIC (Staphylococcus aureus [6]) [µg/mL]	MIC (Staphylococcus aureus [7]) [µg/mL]	MIC (Staphylococcus aureus [11]) [µg/mL]	MIC (Staphylococcus aureus [12]) [µg/mL]	MIC (Staphylococcus aureus [14]) [µg/mL]	MIC (Staphylococcus aureus [15]) [µg/mL]	MIC (Staphylococcus aureus [16]) [µg/mL]	MIC (Escherichia coli [17]) [µg/mL]	fractional inhibitory concentration index (FICI) (Staphylococcus aureus [18])	also measured
Cc1cnc(-c2cc(N3CCN(C(=O)CCS(C)(=O)=O)CC3)ncc2Cl)c(C)c1	> 128	> 128	> 128										
COc1cccc(OC)c1C(=O)N[C@@H]1C(=O)N2[C@@H]1SC(C)(C)[C@@H]2C(=O)O [METHICILLIN]				1020 (≈ 2690 µM)	512 (≈ 1350 µM)	256 (≈ 673 µM)	256 (≈ 673 µM)	256 (≈ 673 µM)	512 (≈ 1350 µM)				fractional inhibitory concentration index (FICI) (Staphylococcus aureus [4]): >1; MIC (Staphylococcus aureus [5]): 1 µg/mL (≈ 2.63 µM); MIC (Staphylococcus aureus [8]): 4 µg/mL; MIC (Staphylococcus aureus [9]): 4 µg/mL (≈ 10.5 µM); fractional inhibitory concentration index (FICI) (Staphylococcus aureus [10]): 0.52; fractional inhibitory concentration index (FICI) (Staphylococcus aureus [13]): 0.5
CCc1cncnc1N1CCN(Cc2nc3cc(C(F)(F)F)ccc3[nH]2)CC1	> 128	128 (≈ 328 µM)	128 (≈ 328 µM)	64 (≈ 164 µM)	64 (≈ 164 µM)	32 (≈ 82 µM)	64 (≈ 164 µM)	64 (≈ 164 µM)	64 (≈ 164 µM)	128	64	>1	
NC(=O)c1c(F)ccc(OCc2nc3cc(Cl)cnc3s2)c1F	> 128	0.5 (≈ 1.41 µM)	0.5 (≈ 1.41 µM)	0.5 (≈ 1.41 µM)	1 (≈ 2.81 µM)	1 (≈ 2.81 µM)	1 (≈ 2.81 µM)	2 (≈ 5.62 µM)	1 (≈ 2.81 µM)	0.5	32	0.52	Activity (Staphylococcus aureus [19]): Active; inhibition [20]: 105%; Activity (Bacillus subtilis [21]): 135.8 um; MBC (Staphylococcus aureus [22]): 2 µg/mL (≈ 5.62 µM); inhibition [23]: Dde; Activity (Staphylococcus aureus [24]): 0 log10CFU/ml; Activity (Staphylococcus aureus [25]): 0 log10CFU/ml; inhibition [26]: Active; Ratio [27]: 2; Activity (Staphylococcus aureus [28]): Active; Activity (Bacillus subtilis [29]): 33%
CC1(C)CC(=O)c2c(C(F)(F)F)nn(-c3ccc(C(N)=O)c(N[C@H]4CC[C@H](OC(=O)CN)CC4)c3)c2C1 [SNX 5422]	> 128	> 128	> 128										
